Assay results as given in ChEMBL document CHEMBL1129965, “GRID/GOLPE 3D quantitative structure-activity relationship study on a set of benzamides and naphthamides, with affinity for the dopamine D3 receptor subtype” (J Med Chem, 1997).

Key:
[1] = molecular target: D(3) dopamine receptor (Homo sapiens, UniProt P35462); test: Competitive inhibition of [3H]spiperone binding to the human dopamine receptor D3 expressed in CHO cells, expressed as 10log Ki; assay type: cell-based
Outline: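 Displacement of [3H]spiperone from human dopamine D3 receptors expressed in CHO K1 cells. Four to six test concentrations, each run in triplicate. IC50 from nonlinear regression, converted to Ki (nM) by Cheng–Prusoff, then reported as 10log Ki.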

[2] = Competitive inhibition of [3H]spiperone binding to the human dopamine receptor D3 expressed in CHO cells, expressed as 10log Ki

Chain of D(3) dopamine receptor (P35462 whole entry): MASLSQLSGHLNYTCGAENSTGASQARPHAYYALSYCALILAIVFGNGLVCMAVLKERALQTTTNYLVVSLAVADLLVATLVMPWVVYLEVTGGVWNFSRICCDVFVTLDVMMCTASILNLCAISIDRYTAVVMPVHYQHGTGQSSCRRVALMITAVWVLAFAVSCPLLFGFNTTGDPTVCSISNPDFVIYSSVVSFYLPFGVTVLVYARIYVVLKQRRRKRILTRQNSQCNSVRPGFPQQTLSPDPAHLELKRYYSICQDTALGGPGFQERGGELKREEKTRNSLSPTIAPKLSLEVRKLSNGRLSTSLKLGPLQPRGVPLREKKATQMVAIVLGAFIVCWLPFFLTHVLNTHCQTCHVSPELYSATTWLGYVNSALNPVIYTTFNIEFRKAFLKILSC

Row | SMILES | Ki [1] | Log Ki(nM) [2]
1 | COc1c(C(=O)NCCN2CCN(c3ccccn3)CC2)cc(Br)c2ccccc12 | 79.4 nM | –
2 | COc1c(Cl)cc(Cl)c(O)c1C(=O)NCCN1CCN(c2cccc(Cl)c2Cl)CC1 | 501 nM | –
3 | COc1c(C(=O)NCCN2CC=C(c3ccccc3)CC2)cc(Br)c2ccccc12 | 20 nM | –
4 | COc1c(C(=O)NCCN2CCC(c3ccccc3)CC2)cc(Br)c2ccccc12 | 79.4 nM | –
5 | COc1ccc(Br)c(O)c1C(=O)NCCN1CCN(c2ccccc2)CC1 | 398 nM | –
6 | CCOc1c(C(=O)NCCN2CCN(c3ccccn3)CC2)cc(Br)c2ccccc12 | 79.4 nM | –
7 | CCOc1c(C(=O)NCCN2CCN(c3cccc(C(F)(F)F)c3)CC2)cc(Br)c2ccccc12 | 126 nM | –
8 | COc1c(C(=O)NCCN2CCN(c3ccc(Cl)c(Cl)c3)CC2)cc(Br)c2ccccc12 | 200 nM | –
9 | COc1c(C(=O)NCCN2CCN(c3ccccc3C)CC2)cc(Br)c2ccccc12 | 63.1 nM | –
10 | COc1c(C(=O)NCCN2CCN(c3ccc(C)cc3)CC2)cc(Br)c2ccccc12 | 251 nM | –
11 | COc1c(C(=O)NCCN2CCN(c3ccccc3)CC2)cc(Br)c2ccccc12 | 25.1 nM | –
12 | COc1c(Cl)cc(Cl)c(O)c1C(=O)NCCN1CCN(c2ccccc2)CC1 | 1000 nM | –
13 | COc1c(C(=O)NCCN2CCN(c3cccc(C(F)(F)F)c3)CC2)cc(Br)c2ccccc12 | 251 nM | –
14 | COc1c(C(=O)NCCN2CCN(c3ccccc3)CC2)cc2ccccc2c1Br | 316 nM | –
15 | COc1c(C(=O)NCCN2CCN(c3cccc(Cl)c3Cl)CC2)cc(Cl)c2ccccc12 | 39.8 nM | –
16 | COc1c(C(=O)NCCN2CCN(c3cccc(Cl)c3)CC2)cc(Br)c2ccccc12 | – | 1.6

The remaining compounds from weak to strong by Ki [1], led by results:

Row | Ki [1] | Log Ki(nM) [2] | SMILES
17 | 1580 nM | – | CCc1cc(Cl)c(O)c(C(=O)NCCN2CCN(c3ccccc3)CC2)c1OC
18 | 316 nM | – | COc1ccc(Br)cc1C(=O)NCCN1CCN(c2ccccc2)CC1
19 | 316 nM | – | COc1c(C(=O)NCCN2CCN(c3cccc(C)c3)CC2)cc(Br)c2ccccc12
20 | 251 nM | – | COc1c(C(=O)NCCN2CCN(c3ccc4ccccc4n3)CC2)cc(Br)c2ccccc12
21 | 251 nM | – | CCOc1c(C(=O)NCCN2CCN(c3ccccc3)CC2)cc(Br)c2ccccc12
22 | 200 nM | – | COc1c(C(=O)NCCN2CCN(c3ccc(F)cc3F)CC2)cc(Br)c2ccccc12
23 | 100 nM | – | COc1c(C(=O)NCCN2CCN(c3ccc(Cl)cc3Cl)CC2)cc(Br)c2ccccc12
24 | 79.4 nM | – | CCOc1c(C(=O)NCCN2CCN(c3ccccc3OC)CC2)cc(Br)c2ccccc12
25 | 79.4 nM | – | COc1ccccc1N1CCN(CCNC(=O)c2cc(Br)c3ccccc3c2OC)CC1
26 | 50.1 nM | – | COc1c(C(=O)NCCN2CCN(c3cccc(Cl)c3C)CC2)cc(Br)c2ccccc12
27 | 50.1 nM | – | COc1c(C(=O)NCCN2CCN(c3ccccc3C#N)CC2)cc(Br)c2ccccc12
28 | 50.1 nM | – | COc1c(C(=O)NCCN2CCN(c3ccccc3)CC2)cc(Cl)c2ccccc12
29 | 39.8 nM | – | COc1c(C(=O)NCCN2CCN(c3ccccc3Cl)CC2)cc(Br)c2ccccc12
